Assay outcomes as filed in PubChem.
Compounds with a hit are over-represented: about 3.5% of the library has one in this group of screens.
PGC1a acetyl inh = lowers PGC1a acetylation signal in U2OS cells; 350,000 tested, 0.17% active; AlphaScreen anti-acetyl-lysine; with virally co-expressed GCN5 acetyltransferase; inhibition, % at 15.6 µM;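 active means every replicate shows inhibition of at least 40%; inconclusive means mean inhibition at least 40% but some replicate below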
ERAP1 inh = inhibitors of human ERAP1 aminopeptidase; AID 652197; Q9NZ08; recombinant ERAP1, Leu-AMC fluorescence, 60 min; 340,000 tested, 0.15% active; inhibition, % at 10.7 µM;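 active means mean replicate inhibition of at least 30%, or all replicates individually reaching that 30% level; inactive means mean below 30% and not every replicate reaching it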
HIV Env fusion = inhibitors of HIV Env-mediated cell fusion | HeLa-JRFL Env/CEM21 cell fusion, luciferase | inhibition, % at 12.3 µM | 360,000 tested, 1.1% active;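 active means mean replicate inhibition score of at least 50 and every replicate individually at or above 50; inconclusive means only one of the two criteria met; inactive means mean below 50 and not all replicates reaching 50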
FGF22 binding = shifts melting point of recombinant human FGF22 | 340,000 tested, 1.5% active | activity (Tm shift, normalised), % at 9.99 µM | AID 651658 | Q9HCT0 | recombinant FGF22 thermal shift, SYPRO orange fluorescence; percent of sucrose octasulfate shift, DMSO zero;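 active means mean Tm shift, scaled 0 neutral to 100 positive control, at about 1.3% or above, every replicate too, limit read from the data; inconclusive means no clear call, values can overlap the other calls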
Target sequence (Q9HCT0 whole entry, looked up): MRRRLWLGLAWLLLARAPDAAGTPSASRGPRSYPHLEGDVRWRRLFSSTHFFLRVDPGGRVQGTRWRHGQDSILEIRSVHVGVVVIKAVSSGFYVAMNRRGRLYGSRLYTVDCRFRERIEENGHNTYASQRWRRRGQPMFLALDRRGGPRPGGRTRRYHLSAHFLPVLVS
Cneo AK release = causes C. neoformans cell lysis. adenylate kinase release luminescence, 4 h; normalised: neutral wells 0, clomiphene wells 100. lysis activity, % at 15 µM. 360,000 tested, 0.2% active. AID 651654;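 active means mean lysis activity across replicates of at least 80%, whatever share of replicates individually reach that level; inactive means mean lysis activity below 80%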
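Material – log-phase Cryptococcus neoformans yeast cells · Input – 5 × 10^6 yeast cells/mL · Medium – fresh YPD growth medium · Doses – single compound concentration per well · Timing – static 4 h at 37 °C with compound, 1 h detection · Detection – adenylate kinase release luminescence · Read-out – signal increase indicating cell lysis · Control set – Clomiphene as positive lysis control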
Ecoli rRNA inh = selective bacterial rRNA inhibition in E. coli | GFP signal change (wild-type ribosome), % (no concentration beside the values) | 350,000 tested, 1.6% active | AID 720706 | E. coli WT GFP vs humanized-ribosome RFP mutants, fluorescence, 24 h; stronger effect = lower value; DMSO median 0, no signal -100;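 active means significant combined selectivity score with lowered wild-type GFP, culture density cut under 30%, mutant RFP and density less affected; inactive means any of these conditions unmet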
Numbers stand for hits; – = inactive; ? = inconclusive; · = not tested or not shown; [ ] = remark or other dose.

SMILES	PGC1a acetyl inh	ERAP1 inh	HIV Env fusion	FGF22 binding	Cneo AK release	Ecoli rRNA inh
Cc1ccc(C(=O)/C=C/C(=O)c2ccc(C)cc2)cc1	–	–	–	–	·	-24
O=C(O)CCNS(=O)(=O)c1ccccc1Br	·	–	–	–	–	–
COc1cc(/C=C/C(=O)OCC(=O)Nc2cccc(F)c2)ccc1O	–	–	–	44.6	–	–
CC(N)C12CC3CC(C1)CC(C(C)N)(C3)C2 (stereo unspecified)	–	·	–	·	–	·
COC(=O)c1c(C(=O)OC)c(-c2ccc(C)cc2)n2c1CCC2	·	·	–	·	–	·
C[C@@H]1CN([C@@H](C)CO)C(=O)c2cc(NC(=O)Nc3cccc4ccccc34)ccc2O[C@@H](C)CCCCO[C@@H]1CN(C)C(=O)CCCN(C)C	–	–	–	–	–	–
CC[n+]1oc(-c2ccccc2)cc1C	–	–	–	43	·	–
CCCSc1cc(Cl)nc(N)n1	–	·	–	–	–	–
N#Cc1ccccc1S(=O)(=O)N1CCN(Cc2cccs2)CC1	·	–	–	–	–	–
Cc1csc(SC(C)c2nc3scc(-c4ccccc4)c3c(=O)[nH]2)n1 (stereo unspecified)	–	·	–	–	·	-24
COc1ccc(C(=O)OCC(=O)c2ccc(C3CCCCC3)cc2)cc1	–	·	·	·	–	·
COCCNC(=S)N/N=C(\C)c1ccc(Cl)c(Cl)c1Cl	·	–	–	–	·	–
O=C(O)c1ccc(CSc2nnc(-c3ccco3)n2-c2ccccc2)cc1	–	–	–	–	·	-34
COc1cccc2c1C(=O)c1c(O)c3c(c(O)c1C2=O)C[C@@](O)(C(C)=O)C[C@@H]3O[C@H]1C[C@H](N)[C@H](O)[C@H](C)O1	51	–	·	–	–	–
O=C(CSc1ccccc1C(=O)NCc1ccccc1)NC1CCCCCCC1	–	–	–	–	–	–
O=C(CN(Cc1ccccc1)C(=O)CCC(=O)Nc1nccs1)NCc1ccco1	–	·	·	·	–	·
Cc1cc(N/C=C/C(=O)c2cccs2)ccc1F	–	–	–	–	–	–
CC(C)(C)NC(=O)/C(=C\c1ccco1)NC(=O)c1cccs1	–	–	·	–	–	–
Cc1ccc(S(=O)(=O)Nc2ccc3c(c2)C(=O)N([C@@H](C)CO)C[C@H](C)[C@@H](CN(C)C(=O)Nc2ccc(C(F)(F)F)cc2)O3)cc1	–	–	·	–	–	–
O=C(OCc1ccccc1)c1ccc(NCc2cc(O)ccc2O)cc1	–	–	–	–	·	-36.4
Cc1ccc(C(=O)NC(=C(Cl)Cl)S(=O)(=O)c2ccc(Cl)cc2)cc1	·	–	–	–	·	-24
COc1cc(C)c(S(=O)(=O)N2CCN=C2c2ccccc2)cc1C	–	·	–	·	·	·
CCOC(=O)c1c(C)[nH]c(C)c1S(=O)(=O)N(C)CC(=O)N1CCN(c2ccc(OC)cc2)CC1	–	–	–	–	–	–
Cc1onc(-c2c(F)cccc2Cl)c1C(=O)OCC(=O)NC(=O)NCC(C)C	–	–	–	43	·	–
CC(=O)Nc1cccc2c1Cc1ccccc1-2	–	·	·	·	–	·
SMILES	PGC1a acetyl inh	ERAP1 inh	HIV Env fusion	FGF22 binding	Cneo AK release	Ecoli rRNA inh
CC(C)(C)c1nc(C(C)(C)C)c(Br)c(=O)[nH]1	–	–	72	–	·	–
O=C(Nc1ccccn1)c1ccc(Cl)c(S(=O)(=O)N2CCc3ccccc32)c1	–	–	–	–	–	-28
COc1ccc2nc(NC(=O)CSc3nnnn3C)sc2c1	–	–	–	43	·	–
S=C1Cc2ccccc2N1	–	–	73.0	–	–	–
CC(=O)c1ccc(N/N=C(/C(N)=O)C2=NC(C)(C)Cc3ccccc32)cc1	·	·	–	·	–	·
C/C(=N\OCc1cccc(C(=O)O)c1)c1ccc(Cl)cc1	–	–	62	–	–	–
O=S(=O)(c1cc(F)ccc1F)N1CCC2(CC1)OCCN2S(=O)(=O)c1ccccc1	·	–	–	–	–	–
OCCNCCNCc1ccccc1OCc1ccccc1	–	–	–	–	–	–
CCC(CC)c1nnc(NC(=O)C2=NNC(=O)CC2)s1	·	–	–	43	·	–
C[C@@H]1CN([C@H](C)CO)C(=O)c2cccc(NC(=O)Nc3ccc(C(F)(F)F)cc3)c2O[C@H]1CN(C)Cc1ccc(C(F)(F)F)cc1	–	–	59[16.7 µM]	–	–	–
O=C(COC(=O)C1=NN(c2ccccc2)C(=O)CC1)Nc1nc(-c2ccc(F)cc2)cs1	–	–	–	–	–	–
COc1cccc(/C=N/NC(=O)c2c(-c3ccccc3)noc2C)c1OC	·	–	–	–	–	-20
CC1(C)CC(=O)c2cnc3c(C#N)cnn3c2C1	–	–	–	44	·	–
COc1ccc(C(=O)O)cc1S(=O)(=O)Nc1cccc(C(F)(F)F)c1	–	·	·	·	–	·
Cc1ccc(NS(=O)(=O)c2cc(C(=O)N3CCCC3)ccc2C)cc1C	–	–	–	–	–	–
Fc1ccc2cnc(-c3ccccc3)c(-c3ccc(C(F)(F)F)cc3)c2c1	–	–	–	–	–	–
CSc1ncccc1C(=O)Nc1nc2ccc(Oc3ccccc3)cc2s1	–	–	–	43.3	·	·
C[C@@H]1CN([C@@H](C)CO)C(=O)c2cc(NC(=O)Nc3ccc(F)cc3)ccc2O[C@@H](C)CCCCO[C@H]1CN(C)S(=O)(=O)c1ccccc1	–	–	?	–	101	–
COc1ccccc1NS(=O)(=O)c1cccc(NC(=O)NCCCl)c1	·	–	–	–	·	–
O=C(COc1ccccc1)Nc1c(Cl)ccc2nsnc12	·	–	–	–	–	–
Oc1ccc(-c2nc(-c3ccc(F)cc3)c(-c3ccncc3)[nH]2)cc1	·	–	57	–	–	·
CC(=O)Nc1ccc(NC(=O)c2ccc(Cl)c(S(=O)(=O)N3CCc4ccccc43)c2)cc1	–	–	–	–	–	–
O=C(CSc1nc2cc(Cl)ccc2s1)c1ccco1	–	–	·	–	–	-21
CN(CC(=O)Nc1ccc(OC(F)(F)F)cc1)C(=O)Cc1c(Cl)cccc1Cl	·	–	–	–	–	–
N#C[C@H]1[C@H](c2ccc(C#CC3CCCC3)cc2)[C@H](CO)N1C(=O)Cc1ccccn1	59	–	·	·	·	–
SMILES	PGC1a acetyl inh	ERAP1 inh	HIV Env fusion	FGF22 binding	Cneo AK release	Ecoli rRNA inh
CCCCCCNC(=O)O[C@@]12CN(S(=O)(=O)c3ccc(C)cc3)C[C@]1(O)Cn1c(=O)n(CCCCCC)c(=O)n1C2	69	–	–	–	–	–
CC(C)N1CCC(=NNC(=O)c2ccc(Br)o2)CC1	–	·	·	·	–	·
CC(C)n1c(NCCc2ccccc2)nc2c1c(=O)n(C)c(=O)n2C	–	–	110	·	–	–
CCSc1nc2c(cnn2-c2ccccc2)c(=O)n1N	–	–	–	–	–	-17
CCCCNC(=O)CSc1nc2c(sc(=S)n2-c2cc(Cl)ccc2OC)c(=O)[nH]1	·	–	–	1.4	–	–
C[C@@H]1CCCCO[C@H](CN(C)Cc2ccc(C(F)(F)F)cc2)[C@H](C)CN([C@@H](C)CO)C(=O)c2cc(NS(=O)(=O)c3cccs3)ccc2O1	–	–	?	–	–	–
